Measured values taken from ChEMBL document CHEMBL1961794, “Regulation of circadian behaviour and metabolism by synthetic REV-ERB agonists” (Nature, 2012).
The source made the active and inactive calls. The rule behind the calls is not given here.

What was measured:
[1] = biological target: Estrogen receptor beta (Homo sapiens) (UniProt Q92731); assay: Effect on ESR2(NR3A2) dependent reporter activity in HEK293 cells at 20 uM; type: cell-based
Outline: (§1)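 Specificity panel covering all 48 human nuclear receptors. HEK293 cells cotransfected with Gal4 DNA-binding domain–nuclear receptor fusions and a luciferase reporter. Compound tested at a single 20 μM concentration. Mean ± s.e.m., n=3.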

[2] = Plasma concentration after 4 hours at 10mg/kg ip dose (10mg/ml suspension in 10%DMSO/10%Tween80); type: ADME, organism-based; details: mouse, read-out: Conc_plasma
Outline: (§2)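 Mice received a single 10 mg/kg i.p. dose as a 10 mg/ml suspension in DMSO/Tween80/water (10/10/80). Plasma was sampled at 1, 2, 4 and 8 h post-injection and drug concentration reported in μM. Mean ± s.e.m., n=3.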

[3] = biological target: Nuclear receptor ROR-beta (Homo sapiens) (UniProt Q92753); assay: Effect on RORB(NR1F2) dependent reporter activity in HEK293 cells at 20 uM
[4] = test system: Mus musculus; assay: Decreased expression of REV-ERB responsive gene Srebf1 in mouse liver after 6 days at 100 mg/kg; type: functional, organism-based; parameters: dose 100 mg/kg
[5] = biological target: Nuclear receptor ROR-alpha (Homo sapiens) (UniProt P35398); assay: Effect on RORA(NR1F1) dependent reporter activity in HEK293 cells at 20 uM; type: cell-based; outline: as §1
[6] = biological target: Retinoic acid receptor RXR-alpha (Homo sapiens) (UniProt P19793); assay: Effect on RXRA(NR2B1) dependent reporter activity in HEK293 cells at 20 uM; type: cell-based; outline: as §1
[7] = biological target: Nuclear receptor subfamily 1 group D member 1 (Homo sapiens) (UniProt P20393); assay: Recruitment of co-repressor NcoR1 to REV-ERB-alpha; type: functional
Outline: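 Biochemical corepressor-interaction assay using Luminex bead technology, measuring compound-dependent recruitment of an NCoR CoRNR box peptide to REV-ERBα. Mean ± s.e.m., n=3.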

[8] = biological target: Bile acid receptor (Homo sapiens) (UniProt Q96RI1); assay: Effect on BAR(NR1H4) dependent reporter activity in HEK293 cells at 20 uM; type: cell-based; outline: as §1
[9] = biological target: Nuclear receptor subfamily 4 group A member 3 (Homo sapiens) (UniProt Q92570); assay: Effect on NOR1(NR4A3) dependent reporter activity in HEK293 cells at 20 uM; type: cell-based; outline: as §1
Chain of Nuclear receptor subfamily 4 group A member 3 (Homo sapiens) (Q92570 whole entry): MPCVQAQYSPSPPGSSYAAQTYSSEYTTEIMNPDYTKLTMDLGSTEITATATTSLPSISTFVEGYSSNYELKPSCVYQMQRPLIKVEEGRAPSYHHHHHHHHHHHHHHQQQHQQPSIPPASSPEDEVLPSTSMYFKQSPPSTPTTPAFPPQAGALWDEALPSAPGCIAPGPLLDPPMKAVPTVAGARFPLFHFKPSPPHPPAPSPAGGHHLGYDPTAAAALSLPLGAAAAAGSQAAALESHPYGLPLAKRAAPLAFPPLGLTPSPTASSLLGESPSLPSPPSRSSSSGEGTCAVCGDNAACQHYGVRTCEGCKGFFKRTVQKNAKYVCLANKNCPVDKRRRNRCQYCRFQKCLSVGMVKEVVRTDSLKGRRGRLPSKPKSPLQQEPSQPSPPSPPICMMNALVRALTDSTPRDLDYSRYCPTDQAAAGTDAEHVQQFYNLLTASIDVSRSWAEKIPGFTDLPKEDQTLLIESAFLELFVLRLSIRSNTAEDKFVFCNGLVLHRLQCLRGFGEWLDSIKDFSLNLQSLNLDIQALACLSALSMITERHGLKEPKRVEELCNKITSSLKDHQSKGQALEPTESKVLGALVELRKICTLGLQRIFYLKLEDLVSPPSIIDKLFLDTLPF

[10] = biological target: Nuclear receptor subfamily 1 group I member 3 (Homo sapiens, UniProt Q14994); assay: Effect on CAR(NR1I3) dependent reporter activity in HEK293 cells at 20 uM; type: cell-based; details: hek293, 20 µM; outline: as §1
Chain of Nuclear receptor subfamily 1 group I member 3 (Q14994 whole entry): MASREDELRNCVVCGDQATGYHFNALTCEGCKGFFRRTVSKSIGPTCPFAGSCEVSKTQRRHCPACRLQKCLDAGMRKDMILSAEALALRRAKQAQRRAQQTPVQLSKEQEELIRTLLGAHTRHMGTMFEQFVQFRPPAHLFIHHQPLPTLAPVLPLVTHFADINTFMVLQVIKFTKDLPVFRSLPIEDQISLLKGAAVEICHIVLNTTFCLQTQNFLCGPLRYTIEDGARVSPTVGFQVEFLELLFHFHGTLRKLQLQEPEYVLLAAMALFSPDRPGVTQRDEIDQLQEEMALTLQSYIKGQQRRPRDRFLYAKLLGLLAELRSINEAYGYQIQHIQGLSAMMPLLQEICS

[11] = biological target: Androgen receptor (Homo sapiens) (UniProt P10275); assay: Effect on AR(NR3C4) dependent reporter activity in HEK293 cells at 20 uM; type: cell-based; outline: as §1
Chain of Androgen receptor (Homo sapiens) (P10275 whole entry): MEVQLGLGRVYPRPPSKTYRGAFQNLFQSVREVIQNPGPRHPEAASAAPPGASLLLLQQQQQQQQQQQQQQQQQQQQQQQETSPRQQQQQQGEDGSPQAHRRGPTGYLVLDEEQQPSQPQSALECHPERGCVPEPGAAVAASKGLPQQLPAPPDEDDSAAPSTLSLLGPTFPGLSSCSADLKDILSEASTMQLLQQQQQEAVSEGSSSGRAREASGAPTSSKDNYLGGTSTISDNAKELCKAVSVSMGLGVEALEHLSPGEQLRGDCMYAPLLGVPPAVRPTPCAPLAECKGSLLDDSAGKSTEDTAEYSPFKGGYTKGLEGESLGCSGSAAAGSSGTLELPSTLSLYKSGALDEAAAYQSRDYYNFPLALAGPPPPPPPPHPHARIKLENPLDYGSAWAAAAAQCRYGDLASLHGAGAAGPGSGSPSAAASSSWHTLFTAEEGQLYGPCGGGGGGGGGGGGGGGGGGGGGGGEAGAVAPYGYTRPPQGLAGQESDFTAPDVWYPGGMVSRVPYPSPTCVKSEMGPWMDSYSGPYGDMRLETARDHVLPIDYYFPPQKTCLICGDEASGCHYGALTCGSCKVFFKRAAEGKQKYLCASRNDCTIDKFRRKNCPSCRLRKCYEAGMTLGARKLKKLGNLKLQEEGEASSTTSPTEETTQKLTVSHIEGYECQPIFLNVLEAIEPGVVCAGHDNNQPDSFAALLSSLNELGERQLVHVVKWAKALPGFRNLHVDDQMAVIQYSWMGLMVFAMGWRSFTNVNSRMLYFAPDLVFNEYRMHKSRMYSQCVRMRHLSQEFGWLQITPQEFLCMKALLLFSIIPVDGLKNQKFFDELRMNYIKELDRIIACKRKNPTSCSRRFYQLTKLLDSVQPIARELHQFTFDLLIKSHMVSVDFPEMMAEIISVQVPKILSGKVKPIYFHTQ

[12] = biological target: Nuclear receptor subfamily 4immunitygroup A member 1 (Homo sapiens) (UniProt P22736); assay: Effect on GFRP1(NR4A1) dependent reporter activity in HEK293 cells at 20 uM; type: cell-based; outline: as §1
Chain of Nuclear receptor subfamily 4immunitygroup A member 1 (Homo sapiens) (P22736 whole entry): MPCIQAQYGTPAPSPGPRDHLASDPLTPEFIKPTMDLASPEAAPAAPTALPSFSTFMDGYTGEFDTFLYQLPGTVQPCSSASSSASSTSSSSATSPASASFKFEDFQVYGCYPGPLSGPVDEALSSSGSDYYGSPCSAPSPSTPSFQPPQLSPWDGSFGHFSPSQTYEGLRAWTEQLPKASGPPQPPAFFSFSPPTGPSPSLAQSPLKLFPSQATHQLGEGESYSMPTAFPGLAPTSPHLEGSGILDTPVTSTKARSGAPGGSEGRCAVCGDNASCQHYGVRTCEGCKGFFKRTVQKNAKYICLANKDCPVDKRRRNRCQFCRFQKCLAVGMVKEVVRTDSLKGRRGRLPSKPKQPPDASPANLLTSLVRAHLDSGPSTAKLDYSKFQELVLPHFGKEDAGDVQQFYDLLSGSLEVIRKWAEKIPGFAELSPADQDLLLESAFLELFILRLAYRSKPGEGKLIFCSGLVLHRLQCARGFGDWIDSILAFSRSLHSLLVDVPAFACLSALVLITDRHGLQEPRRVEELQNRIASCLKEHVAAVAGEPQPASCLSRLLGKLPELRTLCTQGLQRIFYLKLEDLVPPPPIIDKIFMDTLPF

[13] = biological target: Nuclear receptor subfamily 4 group A member 2 (Homo sapiens) (UniProt P43354); assay: Effect on NURR1(NR4A2) dependent reporter activity in HEK293 cells at 20 uM; type: cell-based; outline: as §1
Chain of Nuclear receptor subfamily 4 group A member 2 (Homo sapiens) (P43354 whole entry): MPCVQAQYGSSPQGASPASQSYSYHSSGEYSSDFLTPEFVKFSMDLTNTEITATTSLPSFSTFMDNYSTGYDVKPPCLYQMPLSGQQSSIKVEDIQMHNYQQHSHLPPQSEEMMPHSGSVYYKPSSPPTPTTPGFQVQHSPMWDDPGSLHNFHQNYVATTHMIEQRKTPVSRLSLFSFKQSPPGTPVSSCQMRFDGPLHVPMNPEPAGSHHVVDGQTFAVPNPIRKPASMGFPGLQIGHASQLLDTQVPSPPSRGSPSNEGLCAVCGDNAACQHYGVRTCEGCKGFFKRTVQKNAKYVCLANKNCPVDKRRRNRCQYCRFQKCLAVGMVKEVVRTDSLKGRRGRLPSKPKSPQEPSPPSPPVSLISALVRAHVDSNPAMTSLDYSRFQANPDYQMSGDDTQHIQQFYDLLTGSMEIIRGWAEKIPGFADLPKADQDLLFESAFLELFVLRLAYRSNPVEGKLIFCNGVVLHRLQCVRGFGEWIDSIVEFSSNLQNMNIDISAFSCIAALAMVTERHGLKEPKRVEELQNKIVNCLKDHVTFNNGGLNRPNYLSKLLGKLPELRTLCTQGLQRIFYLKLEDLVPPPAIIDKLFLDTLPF

[14] = Plasma concentration after 1 hour at 10mg/kg ip dose (10mg/ml suspension in 10%DMSO/10%Tween80); type: ADME, organism-based; details: mouse, read-out: Conc_plasma; outline: as §2
[15] = biological target: Nuclear receptor subfamily 0 group B member 1 (Homo sapiens) (UniProt P51843); assay: Effect on DAX1(NR0B1) dependent reporter activity in HEK293 cells at 20 uM; type: cell-based; outline: as §1
[16] = biological target: COUP transcription factor 1 (Homo sapiens) (UniProt P10589); assay: Effect on TFCOUP1(NR2F1) dependent reporter activity in HEK293 cells at 20 uM; type: cell-based
Outline: (§3)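 Cotransfection assay in HEK293 cells with Gal4 DNA-binding domain–nuclear receptor fusions, covering a panel of all 48 human nuclear receptors. Compounds were tested at 20 μM, with reporter luciferase as the read-out. Mean ± s.e.m., n=3.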

[17] = biological target: Thyroid hormone receptor alpha (Homo sapiens) (UniProt P10827); assay: Effect on THRA(NR1A1) dependent reporter activity in HEK293 cells at 20 uM; type: cell-based; outline: as §3
[18] = Plasma concentration after 8 hours at 10mg/kg ip dose (10mg/ml suspension in 10%DMSO/10%Tween80); type: ADME, organism-based; details: mouse, read-out: Conc_plasma; outline: as §2
[19] = biological target: Vitamin D3 receptor (Homo sapiens) (UniProt P11473); assay: Effect on VDR(NR1I1) dependent reporter activity in HEK293 cells at 20 uM; type: cell-based; outline: as §3
[20] = Plasma concentration after 8 hours at 100mg/kg ip dose (10mg/ml solution in 15% Cremophor); type: ADME, organism-based; details: mouse, read-out: Conc_plasma
Outline: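 Single 100 mg/kg i.p. dose given to mice as a 10 mg/ml solution in 15% Cremophor. Plasma drug concentration (μM) was measured at 2 and 8 h post-injection. Mean ± s.e.m., n=3.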

[21] = biological target: Photoreceptor-specific nuclear receptor (Homo sapiens) (UniProt Q9Y5X4); assay: Effect on PNR(NR2E3) dependent reporter activity in HEK293 cells at 20 uM; type: cell-based; outline: as §1
Chain of Photoreceptor-specific nuclear receptor (Homo sapiens) (Q9Y5X4 whole entry): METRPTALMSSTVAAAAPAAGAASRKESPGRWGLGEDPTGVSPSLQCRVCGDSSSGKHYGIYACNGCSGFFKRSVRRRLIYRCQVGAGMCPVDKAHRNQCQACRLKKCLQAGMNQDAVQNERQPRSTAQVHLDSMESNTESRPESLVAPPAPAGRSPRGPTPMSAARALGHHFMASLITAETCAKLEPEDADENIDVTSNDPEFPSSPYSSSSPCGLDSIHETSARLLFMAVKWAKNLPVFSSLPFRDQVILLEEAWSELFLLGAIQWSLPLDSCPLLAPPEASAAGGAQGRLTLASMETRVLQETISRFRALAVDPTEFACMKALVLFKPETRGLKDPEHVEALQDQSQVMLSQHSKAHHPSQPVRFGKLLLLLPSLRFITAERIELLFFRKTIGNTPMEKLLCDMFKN

[22] = biological target: Peroxisome proliferator-activated receptor alpha (Homo sapiens) (UniProt Q07869); assay: Effect on PPARA(NR1C1) dependent reporter activity in HEK293 cells at 20 uM; type: cell-based; outline: as §1
Chain of Peroxisome proliferator-activated receptor alpha (Homo sapiens) (Q07869 whole entry): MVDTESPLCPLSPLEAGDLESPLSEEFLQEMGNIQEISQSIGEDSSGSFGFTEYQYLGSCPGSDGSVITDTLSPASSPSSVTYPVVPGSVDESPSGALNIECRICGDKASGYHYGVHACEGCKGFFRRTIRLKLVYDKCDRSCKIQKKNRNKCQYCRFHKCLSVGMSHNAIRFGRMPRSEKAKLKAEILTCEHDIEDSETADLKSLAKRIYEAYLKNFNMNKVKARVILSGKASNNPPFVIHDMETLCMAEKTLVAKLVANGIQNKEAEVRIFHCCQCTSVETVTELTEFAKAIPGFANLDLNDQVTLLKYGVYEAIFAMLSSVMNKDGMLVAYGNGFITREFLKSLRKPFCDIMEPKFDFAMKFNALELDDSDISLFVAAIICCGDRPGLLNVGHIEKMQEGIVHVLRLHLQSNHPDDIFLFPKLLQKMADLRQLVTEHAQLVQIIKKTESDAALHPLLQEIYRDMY

[23] = biological target: Oxysterols receptor LXR-alpha (Homo sapiens) (UniProt Q13133); assay: Effect on LXRA(NR1H3) dependent reporter activity in HEK293 cells at 20 uM; type: cell-based; outline: as §1
[24] = biological target: Peroxisome proliferator-activated receptor gamma (Homo sapiens) (UniProt P37231); assay: Effect on PPARG(NR1C3) dependent reporter activity in HEK293 cells at 20 uM; type: cell-based; outline: as §1
Chain of Peroxisome proliferator-activated receptor gamma (Homo sapiens) (P37231 whole entry): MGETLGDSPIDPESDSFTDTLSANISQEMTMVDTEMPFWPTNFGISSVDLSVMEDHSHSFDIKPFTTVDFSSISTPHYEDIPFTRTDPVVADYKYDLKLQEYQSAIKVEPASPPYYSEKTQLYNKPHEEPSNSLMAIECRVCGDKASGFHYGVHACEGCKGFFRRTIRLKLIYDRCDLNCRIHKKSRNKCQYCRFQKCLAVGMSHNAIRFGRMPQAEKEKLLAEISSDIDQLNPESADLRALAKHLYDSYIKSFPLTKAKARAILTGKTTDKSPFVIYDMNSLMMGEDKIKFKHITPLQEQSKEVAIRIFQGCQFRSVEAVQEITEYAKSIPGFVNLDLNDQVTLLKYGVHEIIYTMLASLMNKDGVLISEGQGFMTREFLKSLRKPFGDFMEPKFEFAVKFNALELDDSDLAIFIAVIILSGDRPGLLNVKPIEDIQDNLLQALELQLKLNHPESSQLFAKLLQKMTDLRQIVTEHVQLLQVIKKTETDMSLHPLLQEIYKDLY

[25] = species: Mus musculus; assay: Inhibition of circadian oscillations in SCN explants from Per2-luc transgenic mouse; type: functional, tissue-based

Chain of Estrogen receptor beta (Homo sapiens) (Q92731 whole entry, the tested form may be a part): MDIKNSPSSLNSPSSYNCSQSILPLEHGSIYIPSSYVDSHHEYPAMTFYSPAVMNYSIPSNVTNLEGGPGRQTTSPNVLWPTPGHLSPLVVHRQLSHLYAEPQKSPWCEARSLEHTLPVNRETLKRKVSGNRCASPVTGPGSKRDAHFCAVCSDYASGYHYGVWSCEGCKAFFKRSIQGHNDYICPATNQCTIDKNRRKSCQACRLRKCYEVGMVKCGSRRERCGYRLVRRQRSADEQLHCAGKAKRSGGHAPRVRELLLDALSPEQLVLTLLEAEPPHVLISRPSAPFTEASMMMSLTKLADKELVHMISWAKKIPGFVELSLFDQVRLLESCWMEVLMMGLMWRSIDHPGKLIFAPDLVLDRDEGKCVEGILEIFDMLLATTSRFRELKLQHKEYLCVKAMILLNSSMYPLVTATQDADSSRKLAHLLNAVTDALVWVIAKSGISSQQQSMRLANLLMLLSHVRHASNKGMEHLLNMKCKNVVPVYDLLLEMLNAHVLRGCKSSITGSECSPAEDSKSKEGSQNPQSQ

SMILES | inhibition [1] | concentration at 4 h [2] | inhibition [3] | Reduced_Srebf1_gene_exp [4] | inhibition [5] | inhibition [6] | NcoR1_recruitment [7] | inhibition [8] | inhibition [9] | Inhibition [10] | inhibition [11] | inhibition [12] | inhibition [13] | concentration at 1 h [14] | inhibition [15] | inhibition [16] | inhibition [17] | concentration at 8 h [18] | inhibition [19] | concentration at 8 h [20] | other results
CCCCCNC(=O)N1CCC(CN(Cc2ccc(Cl)cc2)Cc2ccc([N+](=O)[O-])s2)C1 (centres undefined) [SR9011] | inactive | 110 nM | inactive | Active | inactive | inactive | Dose-dependent effect | inactive | inactive | Not Active | inactive | inactive | inactive | 1550 nM | inactive | inactive | inactive | 10 nM | inactive | 740 nM | inhibition [21]: inactive; inhibition [22]: inactive; inhibition [23]: inactive; inhibition [24]: inactive; Reduced_circadian_oscillation [25]: Active
CCOC(=O)N1CCC(CN(Cc2ccc(Cl)cc2)Cc2ccc([N+](=O)[O-])s2)C1 (centres undefined) [SR9009] | inactive | 220 nM | inactive | Active | inactive | inactive | Dose-dependent effect | inactive | inactive | Not Active | inactive | inactive | inactive | 1400 nM | inactive | inactive | inactive | 130 nM | inactive | 1500 nM | inhibition [21]: inactive; inhibition [22]: inactive; inhibition [23]: inactive; inhibition [24]: inactive
